Calls of active or inactive are those of the source.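 The calls were made as follows, unless noted: active = viability at or under a set limit in both replicates, limit being median viability minus 3 SD (cut at about 48% in these data, passing the limit was not always enough); inconclusive = at or under the limit in just one replicate; inactive = at or above the limit in both replicates.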

Test [1] can be described thus: reducers of endogenous Her2 protein level, primary screen, SKBR3 breast tumor cells, AlphaScreen, ATP viability (AID 461;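 active = Her2 level under about 52% in both replicate screens, with viability over 70% of control, limit read from the data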;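 as to Her2 level: lower value means less Her2 protein in the cells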;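 as to viability: percent of carrier control wells set as 100% viability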). Conditions: 18-24 h, measured here: SKBR3 viability, ATP luminescence, at 10 µM. On the technique in general: Bead proximity is the source of the signal in Alpha formats.
Test [2] has as its target Receptor tyrosine-protein kinase erbB-2 (Homo sapiens) (UniProt P04626). The test is described as above. Conditions: 18-24 h, at 10 µM, stronger effect = lower value.
Test [3] is described as follows: SK-BR-3 cell growth inhibitors, pilot screen, 24 h, human (AID 572;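 active = viability at or below 10% of carrier control in both of two separate runs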;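 also: compound exposure lasted between 18 and 24 h rather than exactly 24 h; 100% = carrier-treated control wells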). The conditions noted are these: SK-BR-3 viability, CellTiter-Glo luminescence, at 10 µM, stronger effect = lower value. On the technique in general: Cellular ATP, detected with luciferase, serves as a proxy for viable cell number.
A short description of test [4]: HUVEC growth inhibition – cell-based, human, primary screen (AID 575;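 active = viability at or below 30% in both replicate assays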;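 also: 100% = median of untreated cell wells with 0.1% DMSO on each plate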). The conditions noted are these: HUVEC proliferation, CellTiter-Glo luminescence, 72 h; at 10 µM; stronger effect = lower value. The method in brief:
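Assay system: primary human umbilical vein endothelial cells / Buffer or medium: endothelial basal medium with 2% FBS plus growth supplements / Compound dosing: one dose, 10 µM final, 0.1% DMSO / Timing: 72 h treatment at 37 °C / Signal: CTG luminescence / Benchmarks: 32 DMSO-only cell-control wells (high), 32 MePR drug-control wells (low) per plate / Plate: collagen-coated 384-well format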

The nature of test [5]: growth inhibitors of H69AR lung tumor, primary screen, human, duplicate replicates (AID 580).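 Also: 100% = mean luminescence of untreated wells and 0% = no signal.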 Conditions: H69AR lung tumor cells viability, ATP luminescence, 72 h; at 10 µM; stronger effect = lower value.
Test [6] can be described thus: reversal of MRP1-mediated doxorubicin resistance, pilot screen, H69AR cells, doxorubicin co-treatment (AID 601;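 active = viability loss from added drug above about 55%, and viability with drug at most 40%, in both replicates, limit read from the data, passing the limit was not always enough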). The conditions noted are these: CellTiter-Glo, 72 h, at 10 µM; for differential viability (reversal): stronger effect = higher value.
A short description of test [7]: 384-well plate pilot, post-Golgi transport modulator project, inhibition of yeast transport mutant growth (AID 636; in the data active = inhibition above about 31%). Conditions: absorbance 615 nm, about 18 h, stronger effect = higher value.
The nature of test [8]: growth suppression of yeast trafficking mutant, preliminary HTS, modulators of trafficking downstream of Golgi apparatus project, 1536-format plate, OD 615 nm (AID 637; in the data active = inhibition above about 30%). Conditions: yeast transport mutant growth, absorbance 615 nm, 18 h; stronger effect = higher value.
Where [9] appears, read: H69AR cells + 2 uM doxorubicin, measured here: viability with 2 uM doxorubicin, stronger effect = lower value.
[10] abbreviates: H69AR cells, compound alone cytotoxicity.

Sequence of Receptor tyrosine-protein kinase erbB-2 (Homo sapiens) (P04626 whole entry, looked up): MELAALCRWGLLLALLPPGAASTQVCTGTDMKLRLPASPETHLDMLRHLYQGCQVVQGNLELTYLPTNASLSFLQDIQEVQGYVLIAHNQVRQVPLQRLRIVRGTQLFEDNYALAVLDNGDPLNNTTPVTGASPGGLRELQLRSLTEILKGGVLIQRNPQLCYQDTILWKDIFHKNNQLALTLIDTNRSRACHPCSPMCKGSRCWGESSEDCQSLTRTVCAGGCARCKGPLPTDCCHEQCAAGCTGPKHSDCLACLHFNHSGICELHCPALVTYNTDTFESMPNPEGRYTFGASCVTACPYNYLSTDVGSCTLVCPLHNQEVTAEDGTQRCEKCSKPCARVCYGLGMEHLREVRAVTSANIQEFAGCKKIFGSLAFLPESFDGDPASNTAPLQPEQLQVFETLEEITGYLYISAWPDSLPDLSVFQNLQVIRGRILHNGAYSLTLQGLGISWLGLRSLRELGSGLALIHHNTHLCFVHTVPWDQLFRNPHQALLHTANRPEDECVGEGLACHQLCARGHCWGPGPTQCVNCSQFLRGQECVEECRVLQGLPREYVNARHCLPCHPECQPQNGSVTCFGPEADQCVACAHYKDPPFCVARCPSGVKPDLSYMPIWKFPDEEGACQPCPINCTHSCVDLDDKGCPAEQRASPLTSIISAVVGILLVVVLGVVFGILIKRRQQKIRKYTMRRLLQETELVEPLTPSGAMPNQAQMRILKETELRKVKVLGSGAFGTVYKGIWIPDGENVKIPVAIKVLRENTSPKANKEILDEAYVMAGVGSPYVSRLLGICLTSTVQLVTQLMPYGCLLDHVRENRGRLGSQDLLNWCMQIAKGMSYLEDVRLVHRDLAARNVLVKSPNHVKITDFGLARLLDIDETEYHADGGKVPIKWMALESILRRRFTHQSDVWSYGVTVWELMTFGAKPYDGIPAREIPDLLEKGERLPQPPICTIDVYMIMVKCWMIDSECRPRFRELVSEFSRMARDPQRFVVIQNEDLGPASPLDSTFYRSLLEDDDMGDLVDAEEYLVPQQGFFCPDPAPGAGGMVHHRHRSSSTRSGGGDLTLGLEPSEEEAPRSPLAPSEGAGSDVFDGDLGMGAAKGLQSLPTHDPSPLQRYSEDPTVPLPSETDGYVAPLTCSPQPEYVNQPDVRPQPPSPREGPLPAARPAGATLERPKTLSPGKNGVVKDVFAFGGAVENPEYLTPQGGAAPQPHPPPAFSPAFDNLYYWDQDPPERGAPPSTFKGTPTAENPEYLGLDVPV

A word on the viability: it is a read-out of living cells in per cent, often relative to untreated cells. A word on the inhibition: it is the relative decrease from the control value, in per cent. Turning to `Cc1ccccc1NC(=O)C1CC(=O)N(c2ccccc2F)C1` (stereo not given), the viability is 91.5% in test [1]; 91.5% (inactive) in test [3]; 102% (inactive) in test [4]; 100% (inactive) in test [5]; 82.1% in test [6] (setting [9]); 100% in test [6] (setting [10]). For the same molecule, the Her2 level in test [2] is 81% (inactive). The differential viability (reversal) in test [6] (H69AR cells + 2 uM doxorubicin) is 18.3% (inactive). The figures for the inhibition in test [7] and in test [8] were -8.65% (inactive) and 6.89% (inactive), respectively.

For the molecule `CN=Cc1cc(-c2ccccc2)sc1O`, the viability was 82% in test [1]; 82% (inactive) in test [3]; 102% (inactive) in test [4]; 90% (inactive) in test [5]; 77% in test [6] (setting [9]); 90% in test [6] (setting [10]). For the same molecule, the Her2 level in test [2] was 102% (inactive). The differential viability (reversal) in test [6] (H69AR cells + 2 uM doxorubicin) was 13% (inactive). The inhibition in test [7] is 0.41% (inactive); in test [8] it was 32.7% (active).

`CS(=O)(=O)N1CCN(CC2CC3C=CC2C3)CC1` (stereo not given): the viability in test [1] is 110%; in test [3], 110% (inactive); in test [4], 111% (inactive); in test [5], 101% (inactive); in test [6] (setting [9]) it was 91.1%; in test [6] (setting [10]), 101%. Further, in test [2], the Her2 level was 98% (inactive). The differential viability (reversal) in test [6] (H69AR cells + 2 uM doxorubicin) was 9.65% (inactive). For the same molecule, the values for the inhibition in test [7] and in test [8] were -6.35% (inactive) and 3.17% (inactive), respectively.

For `CCN(CCNC(=O)CS(=O)(=O)Cc1nc(-c2cccc(OC)c2)oc1C)c1ccccc1`, the viability in test [1] is 97.5%; in test [3] it was 97.5% (inactive); in test [4] it was 78.4% (inactive); in test [5], 99% (inactive); in test [6] (setting [9]), 110%; in test [6] (setting [10]) it was 99%. Besides, in test [2], the Her2 level is 105% (inactive). For the same molecule, the differential viability (reversal) in test [6] (H69AR cells + 2 uM doxorubicin) is -10.6% (inactive). In addition, the inhibition is -6.67% (inactive) in test [7] and -0.48% (inactive) in test [8].

Take `COc1ccccc1C1c2c(oc3ccc(Cl)cc3c2=O)C(=O)N1c1cc(C)on1` (stereo not given): the viability in test [1] is 86.5%; in test [3] it was 86.5% (inactive); in test [4] it was 70.7% (inactive); in test [5] it was 72.2% (inactive); in test [6] (setting [9]), 75.7%; in test [6] (setting [10]), 72.2%. Besides, the Her2 level in test [2] was 82.5% (inactive). Also, the differential viability (reversal) in test [6] (H69AR cells + 2 uM doxorubicin) was -3.51% (inactive). In addition, the inhibition in test [7] is -2.93% (inactive); in test [8], 8.71% (inactive).

As to `CCNC(=O)CC1C(=O)N(c2ccc(F)cc2)C(=O)N1CCC(C)C` (stereo not given), the viability is 103% in test [1]; 103% (inactive) in test [3]; 98.4% (inactive) in test [4]; 92.9% (inactive) in test [5]; 84.5% in test [6] (setting [9]); 92.9% in test [6] (setting [10]). For the same molecule, the Her2 level in test [2] is 80.5% (inactive). Besides, in test [6] (H69AR cells + 2 uM doxorubicin), the differential viability (reversal) is 8.4% (inactive). The inhibition in test [7] was 0.66% (inactive); in test [8], -3.64% (inactive).

Consider `O=S(=O)(c1ccc(F)c(Cl)c1)N1CCCC1`, for which the viability in test [1] is 100%; in test [3] it was 100% (inactive); in test [4], 93.9% (inactive); in test [5], 92.2% (inactive); in test [6] (setting [9]), 89.2%; in test [6] (setting [10]), 92.2%. The Her2 level in test [2] is 71% (inactive). In test [6] (H69AR cells + 2 uM doxorubicin), the differential viability (reversal) is 3.06% (inactive). For the same molecule, the inhibition in test [7] was -5.68% (inactive); in test [8], 0.16% (inactive).

For the molecule `OCc1nc2ccccc2n1CC(O)Cn1ccc2ccccc21` (stereo not given), the viability is 97.5% in test [1]; 97.5% (inactive) in test [3]; 69.6% (inactive) in test [4]; 85.2% (inactive) in test [5]; 101% in test [6] (setting [9]); 85.2% in test [6] (setting [10]). Moreover, the Her2 level in test [2] is 116% (inactive). In test [6] (H69AR cells + 2 uM doxorubicin), the differential viability (reversal) was -15.4% (inactive). Moreover, the inhibition is -1.97% (inactive) in test [7] and 8.36% (inactive) in test [8].

Regarding `O=C(CSc1ncn[nH]1)c1ccco1`, the viability was 120% in test [1]; 120% (inactive) in test [3]; 95.9% (inactive) in test [4]; 94.7% (inactive) in test [5]; 98.5% in test [6] (setting [9]); 94.7% in test [6] (setting [10]). In addition, the Her2 level in test [2] was 92% (inactive). Also, the differential viability (reversal) in test [6] (H69AR cells + 2 uM doxorubicin) was -3.81% (inactive). The inhibition in test [7] is -1.56% (inactive); in test [8], 0.33% (inactive).

Consider `Cc1cccc(N2CCN(C(=O)CCn3c(=S)[nH]c4cc5c(cc4c3=O)OCO5)CC2C)c1` (stereo not given), for which the viability in test [1] is 86%; in test [3] it was 86% (inactive); in test [4] it was 38.2% (inactive); in test [5], 50.8% (inactive); in test [6] (setting [9]) it was 56.8%; in test [6] (setting [10]), 50.8%. For the same molecule, the Her2 level in test [2] is 85.5% (inactive). Further, the differential viability (reversal) in test [6] (H69AR cells + 2 uM doxorubicin) is -5.97% (inactive). The inhibition was -1.3% (inactive) in test [7] and 1.27% (inactive) in test [8].

As for `O=C1COc2ccc(C(=O)NCc3ccco3)cc2N1`, the viability in test [1] is 95.5%; in test [3], 95.5% (inactive); in test [4], 105% (inactive); in test [5], 104% (inactive); in test [6] (setting [9]) it was 96.1%; in test [6] (setting [10]), 104%. For the same molecule, the Her2 level in test [2] was 86% (inactive). The differential viability (reversal) in test [6] (H69AR cells + 2 uM doxorubicin) is 7.71% (inactive). In addition, the inhibition in test [7] is -2.11% (inactive); in test [8] it was -7.26% (inactive).

As for `O=C(CC1CCS(=O)(=O)C1)Nc1ccc[nH]c1=O` (stereo not given), the viability is 102% in test [1]; 102% (inactive) in test [3]; 88.1% (inactive) in test [4]; 106% (inactive) in test [5]; 92.3% in test [6] (setting [9]); 106% in test [6] (setting [10]). Besides, the Her2 level in test [2] is 82.5% (inactive). Also, in test [6] (H69AR cells + 2 uM doxorubicin), the differential viability (reversal) was 14.1% (inactive). For the same molecule, the figures for the inhibition in test [7] and in test [8] were -4.74% (inactive) and -8% (inactive), respectively.

For the molecule `COc1ccccc1-c1cn[nH]c(=S)n1`, the viability is 101% in test [1]; 101% (inactive) in test [3]; 100% (inactive) in test [4]; 96.1% (inactive) in test [5]; 92.9% in test [6] (setting [9]); 96.1% in test [6] (setting [10]). Besides, the Her2 level in test [2] is 108% (inactive). For the same molecule, the differential viability (reversal) in test [6] (H69AR cells + 2 uM doxorubicin) is 3.25% (inactive). For the same molecule, the inhibition is 1.07% (inactive) in test [7] and -8.06% (inactive) in test [8].

Regarding `CCCOc1ccc(C2c3c(oc4ccccc4c3=O)C(=O)N2CCCN2CCOCC2)cc1` (stereo not given), the viability in test [1] is 84.5%; in test [3], 84.5% (inactive); in test [4] it was 90.3% (inactive); in test [5] it was 71.6% (inactive); in test [6] (setting [9]), 71%; in test [6] (setting [10]) it was 71.6%. The Her2 level in test [2] was 77.5% (inactive). The differential viability (reversal) in test [6] (H69AR cells + 2 uM doxorubicin) was 0.68% (inactive). Besides, the figures for the inhibition in test [7] and in test [8] were -3.73% (inactive) and -4.26% (inactive), respectively.

In the case of `CCCCN(Cc1cc2cc(OC)ccc2[nH]c1=O)C(=O)COc1ccccc1`, the viability in test [1] was 73%; in test [3], 73% (inactive); in test [4], 108% (inactive); in test [5] it was 93.6% (inactive); in test [6] (setting [9]), 98.1%; in test [6] (setting [10]) it was 93.6%. Besides, the Her2 level in test [2] was 79% (inactive). Also, the differential viability (reversal) in test [6] (H69AR cells + 2 uM doxorubicin) was -4.48% (inactive). Besides, the inhibition was -0.13% (inactive) in test [7] and 0.82% (inactive) in test [8].

The values are drawn from PubChem BioAssay.
